In ChEMBL document CHEMBL1144989, “Synthesis and biological evaluation of resveratrol and analogues as apoptosis-inducing agents” (J Med Chem, 2003):

Columns and labels:
[1] = tested on: HL-60; assay: In vitro concentration required to induce apoptosis in HL60 cells; assay type: functional, cell-based, Homo sapiens
How it was run: (§1)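 Apoptosis scored morphologically after acridine orange/ethidium bromide labeling. 2 × 10^5 cells were pelleted at 300g, resuspended in dye mix and examined under a fluorescence microscope with a 100× oil objective. Percentages were confirmed by annexin V/PI and by the PI sub-G0-G1 hypodiploid peak after 48 h culture. Compounds were diluted in medium from DMSO or PBS, DMSO ≤0.1%.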

[2] = tested on: HL-60; assay: In vitro inhibitory concentration against proliferation of HL60 cells; assay type: functional, cell-based, Homo sapiens
How it was run: (§2)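 Cells were cultured at 37 °C in 5% CO2. 2 × 10^5 cells in 1 mL complete medium were treated with a range of drug concentrations for 48 h. Viable cells were counted on a hemocytometer after trypan blue staining and expressed as percent of control proliferation. Compounds were diluted in medium from DMSO or PBS stocks, final DMSO ≤0.1%, protected from light.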

[3] = tested on: HL-60; assay: (§3) In vitro concentration required to induce apoptosis in HL60R cells; assay type: functional, cell-based; settings: Homo sapiens; how it was run: as §1
[4] = tested on: HL-60; assay: (§4) In vitro inhibitory concentration against proliferation of HL60R cells; assay type: functional, cell-based; settings: Homo sapiens; how it was run: as §2
[5] = tested on: HL-60; assay: (§5) In vitro inhibitory concentration against proliferation of HL60R cells along with 5 (uM) verapamil; assay type: functional, cell-based; settings: Homo sapiens; how it was run: as §2
[6] = tested on: HL-60; assay: In vitro concentration required to inhibit cell proliferation in HL60R cells; settings: Homo sapiens
[7] = tested on: HL-60; assay: as §3; assay type: functional, cell-based; settings: Homo sapiens; remark: listed apart in the source
How it was run: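 HL60R cells in 5% CO2 at 37 °C, treated with a range of drug concentrations for 48 h. Cells were labelled with acridine orange/ethidium bromide and scored under fluorescence microscopy (100× oil) as live, apoptotic or necrotic. The AC50 is derived from the percentage of apoptotic cells. Annexin V/PI staining and PI sub-G0-G1 flow cytometry served as confirmation. DMSO ≤0.1%.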

[8] = tested on: HL-60; assay: as §4; assay type: functional, cell-based; settings: Homo sapiens; remark: listed apart in the source
How it was run: (§6)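 HL60R cells, 2 × 10^5 per well in 1 mL complete medium at 37 °C with 5% CO2, treated with a range of drug concentrations for 48 h. Compounds were dissolved in DMSO or PBS, with final DMSO ≤0.1%. Viable cells were counted by trypan blue exclusion on a hemocytometer and expressed as percent of control proliferation to derive the IC50.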

[9] = tested on: HL-60; assay: as §5; assay type: functional, cell-based; settings: Homo sapiens; remark: listed apart in the source
How it was run: as §6, with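 “given verapamil together” for “treated”, “h.” for “h. Compounds were dissolved in DMSO or PBS, with final DMSO ≤0.1%.”, “IC50. Final DMSO ≤0.1%.” for “IC50.”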

Row | Molecule | AC50 ([1]; Homo sapiens, HL-60) [µM] | IC50 ([2]; Homo sapiens, HL-60) [µM] | also measured
1 | COc1cc(/C=C\c2ccc(O)c(OC)c2)cc(OC)c1 | 38 | 20 | 
2 | COc1ccc(/C=C/c2cc(O)cc(O)c2)cc1O | > 200 | 48 | 
3 | COc1cc(/C=C/c2ccc(O)c(OC)c2)cc(OC)c1 | 40 | 25 | 
4 | Oc1ccc(/C=C\c2cc(O)cc(O)c2)cc1 [CIS-RESVERATROL] | > 200 | 42 | 
5 | COc1ccc(/C=C\c2cc(O)cc(O)c2)cc1N | 68 | 40 | 
6 | O=c1[nH]cc(F)c(=O)[nH]1 [FLUOROURACIL] | 6.5 | 1.5 | 
7 | COc1cc(/C=C/c2ccc(OC)c(N)c2)cc(OC)c1 | 8 | 4 | 
8 | CISPLATIN |  |  | AC50 ([1]; hl-60): 1.2 µM; IC50 ([2]; hl-60): 0.6 µM
9 | Oc1ccc(/C=C/c2cc(O)cc(O)c2)cc1 [RESVERATROL] | 50 | 5 | 
10 | COc1cc(/C=C/c2ccc(O)c(O)c2)cc(OC)c1 | 1 | 0.8 | 
11 | COc1ccc(/C=C/c2cc(O)cc(O)c2)cc1N | > 200 | 80 | 
12 | COc1ccc(/C=C\c2cc(O)cc(O)c2)cc1O | 70 | 40 | 
13 | COc1cc([C@@H]2c3cc4c(cc3[C@@H](O[C@@H]3O[C@@H]5CO[C@@H](C)O[C@H]5[C@H](O)[C@H]3O)[C@H]3COC(=O)[C@H]23)OCO4)cc(OC)c1O [ETOPOSIDE] | 0.45 | 0.123 | AC50 [3]: 15 µM; IC50 [4]: 6.5 µM; IC50 [5]: 0.5 µM
14 | COc1cc(/C=C\c2ccc(O)c(O)c2)cc(OC)c1 | 0.1 | 0.05 | 
15 | COc1cc(/C=C\c2ccc(O)cc2)cc(OC)c1 | 5 | 2 | 
16 | COc1cc(/C=C/c2ccc(O[Si](C)(C)C(C)(C)C)cc2)cc(OC)c1 | > 200 | 48 | 
17 | COc1cc(/C=C\c2ccc(O[Si](C)(C)C(C)(C)C)cc2)cc(OC)c1 | > 200 | 50 | 
18 | COc1cc(/C=C/c2ccc(O)cc2)cc(OC)c1 [PTEROSTILBENE] | 70 | 35 | 
19 | COc1cc(/C=C/c2ccc(OC)c(O)c2)cc(OC)c1 | 0.9 | 0.7 | 
20 | COc1cccc2c1C(=O)c1c(O)c3c(c(O)c1C2=O)C[C@@](O)(C(C)=O)C[C@@H]3O[C@H]1C[C@H](N)[C@H](O)[C@H](C)O1 [DAUNORUBICIN] | 0.04 | 0.005 | AC50 [3]: 10 µM; IC50 [4]: 1.5 µM; IC50 [5]: 0.04 µM
21 | Nc1ccn([C@@H]2O[C@H](CO)[C@@H](O)[C@@H]2O)c(=O)n1 [CYTARABINE] | 0.15 | 0.08 | AC50 [3]: 8 µM; IC50 [6]: 0.35 µM
22 | COc1cc(/C=C\c2ccc(OC)c(N)c2)cc(OC)c1 | 0.04 |  | AC50 [3]: 0.05 µM; IC50 [4]: 0.035 µM; IC50 [5]: 0.032 µM
23 | COc1cc(/C=C\c2ccc(OC)c(O)c2)cc(OC)c1 | 0.04 |  | AC50 [7]: 0.03 µM; IC50 [8]: 0.025 µM; IC50 [9]: 0.02 µM
